Converted amounts (≈) assume the structure as drawn.

Type in all cases: functional
In experiment [1] the test system is Streptococcus pyogenes. Description: Antibacterial activity against erythromycin-sensitive Streptococcus pyogenes 3 after 16 to 20 hrs by microbroth dilution method. In a few lines:
(§1)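 CLSI broth microdilution in Mueller-Hinton broth. Compounds were dissolved in 100% DMSO and serially two-fold diluted to cover 0.12 to >256 mg/L. An equal volume of inoculum at 1 × 10⁶ CFU/mL was added, then plates were incubated at 35 °C for 16–20 h. MIC was the lowest concentration with no visible growth. DMSO and uninoculated-medium controls were run in parallel.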

The subject of another experiment is Serratia marcescens. Description: Antibacterial activity against Serratia marcescens Mel 522 after 16 to 20 hrs by microbroth dilution method. In a few lines:
as §1
A general note: In broth dilution the organism is exposed to a series of concentrations in liquid medium.

The subject of experiment [2] is Streptococcus pyogenes. Description: Antibacterial activity against Streptococcus pyogenes ATCC 19615 after 16 to 20 hrs by microbroth dilution method. In a few lines:
(§2)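 CLSI broth microdilution in Mueller-Hinton broth. Compound stocks in 100% DMSO, serially diluted two-fold to 0.12->256 mg/L. An equal volume of inoculum at 1 x 10⁶ CFU/mL was added to each well. Plates were incubated 16-20 h at 35 °C. MIC (mg/L) was taken as the lowest concentration with no visible growth. DMSO and uninoculated-medium controls were run in parallel.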

The test system of experiment [3] is Staphylococcus aureus. Description: Antibacterial activity against methicillin-sensitive Staphylococcus aureus ATCC 25923 after 16 to 20 hrs by microbroth dilution method. In a few lines: as §1
In experiment [4] the test system is Streptococcus pyogenes. Description: Antibacterial activity against erythromycin-resistant Streptococcus pyogenes 24 after 16 to 20 hrs by microbroth dilution method. In a few lines:
as §2

Experiment [5] deals with Streptococcus pyogenes. In words: Antibacterial activity against erythromycin-resistant Streptococcus pyogenes 47 after 16 to 20 hrs by microbroth dilution method. In a few lines:
as §2

Experiment [6] deals with Streptococcus pyogenes. Description: Antibacterial activity against erythromycin-sensitive Streptococcus pyogenes 9 after 16 to 20 hrs by microbroth dilution method. An outline of the steps:
as §1

Experiment [7] deals with Escherichia coli. Description: Antibacterial activity against Escherichia coli ATCC 25922 after 16 to 20 hrs by microbroth dilution method. An outline of the steps:
as §1

Experiment [8] deals with Streptococcus pyogenes. Description: Antibacterial activity against erythromycin-sensitive Streptococcus pyogenes 12 after 16 to 20 hrs by microbroth dilution method. In a few lines:
as §1

The subject of experiment [9] is Streptococcus pyogenes. Description: Antibacterial activity against erythromycin-resistant Streptococcus pyogenes 6 after 16 to 20 hrs by microbroth dilution method. An outline of the steps: as §2
Experiment [10] concerns Escherichia coli. Description: Antibacterial activity against Escherichia coli 3350 after 16 to 20 hrs by microbroth dilution method. In a few lines:
as §1

The next experiment concerns Streptococcus pneumoniae. In words: Antibacterial activity against Streptococcus pneumoniae PEN-1 after 16 to 20 hrs by microbroth dilution method. Conditions: PEN I. In a few lines:
as §1

Experiment [11] concerns Staphylococcus aureus. In words: Antibacterial activity against methicillin-sensitive Staphylococcus aureus ATCC 29213 after 16 to 20 hrs by microbroth dilution method. In a few lines: as §1
Experiment [12] concerns Staphylococcus aureus. In words: Antibacterial activity against methicillin-resistant Staphylococcus aureus C530 after 16 to 20 hrs by microbroth dilution method. An outline of the steps: as §2
Experiment [13] deals with Staphylococcus aureus. In words: Antibacterial activity against Staphylococcus aureus ATCC 43300 after 16 to 20 hrs by microbroth dilution method. In a few lines:
as §1

The subject of experiment [14] is Staphylococcus aureus. Description: Antibacterial activity against methicillin-resistant glycopeptide-intermediate Staphylococcus aureus Mu50 after 16 to 20 hrs by microbroth dilution method. An outline of the steps: as §2

Usually MIC stands for the lowest concentration found to suppress growth. High values mean weaker potency, low ones greater potency. In the case of `CC(=O)NC[C@H]1CN(c2ccc(N3CCOCC3)c(F)c2)C(=O)O1` [LINEZOLID], the MIC in the experiment with Streptococcus pyogenes [1] was 1 µg/mL (≈ 2.96 µM); against Serratia marcescens, 128 µg/mL (≈ 379 µM); against Streptococcus pyogenes [2], 1 µg/mL (≈ 2.96 µM); with Staphylococcus aureus [3], 1 µg/mL (≈ 2.96 µM); with Streptococcus pyogenes [4], 0.12 µg/mL (≈ 0.356 µM); with Streptococcus pyogenes [5], 1 µg/mL (≈ 2.96 µM). Further, the MIC against Streptococcus pyogenes [6] is 1 µg/mL (≈ 2.96 µM); against Escherichia coli [7], 4 µg/mL (≈ 11.9 µM); with Streptococcus pyogenes [8], 0.25 µg/mL (≈ 0.741 µM); against Streptococcus pyogenes [9] it was 0.12 µg/mL (≈ 0.356 µM); against Escherichia coli [10], more than 256 µg/mL.
As to `NC(=O)c1noc(-c2ccc(N3CCOCC3)c(F)c2)n1`, the MIC is 128 µg/mL (≈ 438 µM) in the experiment with Streptococcus pyogenes [1]; 128 µg/mL (≈ 438 µM) with Serratia marcescens; more than 256 µg/mL with Streptococcus pneumoniae; 128 µg/mL (≈ 438 µM) with Streptococcus pyogenes [2]; more than 256 µg/mL in the experiment with Staphylococcus aureus [3]; more than 256 µg/mL in the experiment on Staphylococcus aureus [11]. Further, the MIC in the experiment with Streptococcus pyogenes [4] was 128 µg/mL (≈ 438 µM); against Staphylococcus aureus [12] it was more than 256 µg/mL; with Streptococcus pyogenes [5] it was more than 256 µg/mL; against Staphylococcus aureus [13], more than 256 µg/mL; in the experiment with Streptococcus pyogenes [6] it was more than 256 µg/mL; against Escherichia coli [7], 128 µg/mL (≈ 438 µM). Besides, the MIC against Streptococcus pyogenes [8] was 128 µg/mL (≈ 438 µM); in the experiment with Staphylococcus aureus [14], more than 256 µg/mL; with Streptococcus pyogenes [9], 128 µg/mL (≈ 438 µM); in the experiment on Escherichia coli [10] it was 128 µg/mL (≈ 438 µM).
Consider `NC(=O)c1noc(-c2cc(F)c(N3CCOCC3)c(F)c2F)n1`, for which the MIC is more than 256 µg/mL against Streptococcus pyogenes [1]; more than 256 µg/mL with Serratia marcescens; more than 256 µg/mL against Streptococcus pneumoniae; 128 µg/mL (≈ 390 µM) in the experiment with Streptococcus pyogenes [2]; more than 256 µg/mL against Staphylococcus aureus [3]; more than 256 µg/mL with Staphylococcus aureus [11]. Also, the MIC was more than 256 µg/mL with Streptococcus pyogenes [4]; more than 256 µg/mL in the experiment with Staphylococcus aureus [12]; 128 µg/mL (≈ 390 µM) against Streptococcus pyogenes [5]; more than 256 µg/mL in the experiment on Staphylococcus aureus [13]; more than 256 µg/mL in the experiment on Streptococcus pyogenes [6]; 128 µg/mL (≈ 390 µM) against Escherichia coli [7]. For the same compound, the MIC was more than 256 µg/mL in the experiment on Streptococcus pyogenes [8], more than 256 µg/mL against Staphylococcus aureus [14], 128 µg/mL (≈ 390 µM) with Streptococcus pyogenes [9] and 128 µg/mL (≈ 390 µM) against Escherichia coli [10].
For the compound `CO/N=C(\C(=O)N[C@@H]1C(=O)N2C(C(=O)O)=C(CSc3nc(=O)c(O)nn3C)CS[C@H]12)c1csc(N)n1` [CEFTRIAXONE], the MIC against Streptococcus pyogenes [1] is less than 0.12 µg/mL; with Serratia marcescens, less than 0.12 µg/mL; against Streptococcus pneumoniae, 0.12 µg/mL (≈ 0.216 µM); in the experiment with Streptococcus pyogenes [2] it was less than 0.12 µg/mL; against Staphylococcus aureus [3] it was 1 µg/mL (≈ 1.8 µM); with Staphylococcus aureus [11], 4 µg/mL (≈ 7.21 µM). Further, the MIC against Streptococcus pyogenes [4] was less than 0.12 µg/mL; with Staphylococcus aureus [12], more than 256 µg/mL; with Streptococcus pyogenes [5], less than 0.12 µg/mL; in the experiment with Staphylococcus aureus [13], 8 µg/mL (≈ 14.4 µM); against Streptococcus pyogenes [6], less than 0.12 µg/mL; in the experiment on Escherichia coli [7], 0.12 µg/mL (≈ 0.216 µM). Further, the MIC against Streptococcus pyogenes [8] is less than 0.12 µg/mL; with Staphylococcus aureus [14], 4 µg/mL (≈ 7.21 µM); with Streptococcus pyogenes [9], less than 0.12 µg/mL; in the experiment with Escherichia coli [10], 4 µg/mL (≈ 7.21 µM).
Regarding `CC(=O)NCc1noc(-c2cc(F)c(N3CCOCC3)c(F)c2F)n1`, the MIC is more than 256 µg/mL with Streptococcus pyogenes [1]; more than 256 µg/mL against Serratia marcescens; more than 256 µg/mL against Streptococcus pneumoniae; 128 µg/mL (≈ 359 µM) in the experiment on Streptococcus pyogenes [2]; more than 256 µg/mL against Staphylococcus aureus [3]; more than 256 µg/mL with Staphylococcus aureus [11]. For the same compound, the MIC against Streptococcus pyogenes [4] was more than 256 µg/mL; with Staphylococcus aureus [12], more than 256 µg/mL; in the experiment with Streptococcus pyogenes [5] it was 128 µg/mL (≈ 359 µM); with Staphylococcus aureus [13], more than 256 µg/mL; with Streptococcus pyogenes [6], more than 256 µg/mL; against Escherichia coli [7] it was 128 µg/mL (≈ 359 µM). The MIC with Streptococcus pyogenes [8] is more than 256 µg/mL; with Staphylococcus aureus [14] it was more than 256 µg/mL; against Streptococcus pyogenes [9], 128 µg/mL (≈ 359 µM); against Escherichia coli [10], 128 µg/mL (≈ 359 µM).
`CC(=O)NCc1noc(-c2c(F)c(F)c(N3CCOCC3)c(F)c2F)n1`: the MIC in the experiment on Streptococcus pyogenes [1], against Serratia marcescens, in the experiment with Streptococcus pneumoniae, against Streptococcus pyogenes [2], against Staphylococcus aureus [3] and with Staphylococcus aureus [11] was more than 256 µg/mL throughout. For the same compound, the MIC with Streptococcus pyogenes [4] is more than 256 µg/mL; in the experiment with Staphylococcus aureus [12] it was more than 256 µg/mL; in the experiment with Streptococcus pyogenes [5], more than 256 µg/mL; against Staphylococcus aureus [13], more than 256 µg/mL; against Streptococcus pyogenes [6] it was more than 256 µg/mL; in the experiment with Escherichia coli [7], 128 µg/mL (≈ 342 µM). Further, the MIC against Streptococcus pyogenes [8], in the experiment on Staphylococcus aureus [14], with Streptococcus pyogenes [9] and in the experiment with Escherichia coli [10] was more than 256 µg/mL each time.
On to `CC(=O)NCc1noc(-c2ccc(N3CCOCC3)cc2)n1`, for which the MIC against Streptococcus pyogenes [1] was 128 µg/mL (≈ 423 µM); with Serratia marcescens it was 128 µg/mL (≈ 423 µM); against Streptococcus pneumoniae it was 128 µg/mL (≈ 423 µM); against Streptococcus pyogenes [2], 128 µg/mL (≈ 423 µM); in the experiment on Staphylococcus aureus [3] it was more than 256 µg/mL; in the experiment with Staphylococcus aureus [11] it was more than 256 µg/mL. Also, the minimal inhibitory concentration (MIC) in the experiment with Streptococcus pyogenes [4] is 64 µg/mL (≈ 212 µM); in the experiment on Staphylococcus aureus [12], more than 256 µg/mL; against Streptococcus pyogenes [5], 64 µg/mL (≈ 212 µM); with Staphylococcus aureus [13], more than 256 µg/mL; against Streptococcus pyogenes [6], 128 µg/mL (≈ 423 µM); with Escherichia coli [7], more than 256 µg/mL. Besides, the MIC with Streptococcus pyogenes [8] is 128 µg/mL (≈ 423 µM); in the experiment with Staphylococcus aureus [14], more than 256 µg/mL; in the experiment on Streptococcus pyogenes [9] it was 128 µg/mL (≈ 423 µM); against Escherichia coli [10], 128 µg/mL (≈ 423 µM).

The values are drawn from ChEMBL document CHEMBL1949535, “Synthesis and preliminary antibacterial evaluation of Linezolid-like 1,2,4-oxadiazole derivatives” (2012).
